# Assays:
# Rattus norvegicus [1] = test: Anti-benign prostatic hyperplasia activity in Wistar rat assessed as reduction of dorsal prostate weight gain at 1 mg/kg, po qd for 14 days measured on day 15; assay type: functional, Prostate gland; set-up: scale not given: the % may be the effect or the level left
# How it was run: (§1)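 Mature male Wistar rats, acclimatised one month, dosed orally once daily for 14 days with suspension in 0.50% carboxymethylcellulose at 5 ml/kg; vehicle controls; 5 rats/group. Killed under ether on day 15, 24 h after last dose; organs dissected free of fat and connective tissue, weighed, expressed per 100 g body weight. Mean ± SEM; one-way ANOVA with Dunnett's test.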
# [2] = biological target: T1, 3-oxo-5-alpha-steroid 4-dehydrogenase 2 (Homo sapiens) (UniProt P31213); test: Inhibition of human type-2 5-alpha reductase expressed in HEK293 cells using [3H]-androstenedione as substrate at 2 uM after 30 mins by HPLC analysis; assay type: cell-based
# T1 sequence (whole entry): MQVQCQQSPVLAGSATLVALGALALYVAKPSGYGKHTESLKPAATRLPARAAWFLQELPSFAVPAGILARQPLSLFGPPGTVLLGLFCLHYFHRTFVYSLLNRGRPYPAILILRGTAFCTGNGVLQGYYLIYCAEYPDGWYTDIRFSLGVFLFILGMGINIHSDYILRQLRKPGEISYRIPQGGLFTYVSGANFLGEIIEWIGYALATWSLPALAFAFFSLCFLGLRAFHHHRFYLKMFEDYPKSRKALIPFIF
# How it was run: (§2)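 Lysates of 80% confluent HEK293 cells stably expressing human type I or type II cDNA (pRcCMV), sonicated in 300 mM saccharose, 5 mM Tris-HCl, 0.1 mM EDTA. Final 500 nM androstenedione with [3H]androstenedione, NADPH-regenerating system (0.55 mM NADP, 5 mM glucose-6-phosphate, G6PDH), 2% DMSO; 30 min, 37 °C. Ether-extracted; conversion quantified by radio-HPLC on C8.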
# Rattus norvegicus [3] = test: Anti-benign prostatic hyperplasia activity in Wistar rat assessed as reduction of body weight gain at 1 mg/kg, po qd for 14 days measured on day 15; assay type: functional; set-up: scale not given: the % may be the effect or the level left; how it was run: as §1
# Rattus norvegicus [4] = test: Anti-benign prostatic hyperplasia activity in Wistar rat assessed as reduction of adrenal weight gain per 100 gram of body weight at 1 mg/kg, po qd for 14 days measured on day 15; assay type: functional; how it was run: as §1
# Rattus norvegicus [5] = test: Anti-benign prostatic hyperplasia activity in Wistar rat assessed as reduction of liver weight gain per 100 gram of body weight at 1 mg/kg, po qd for 14 days measured on day 15; assay type: functional; how it was run: as §1
# [6] = biological target: T1, 3-oxo-5-alpha-steroid 4-dehydrogenase 2 (Homo sapiens); test: Inhibition of human type-2 5-alpha reductase expressed in HEK293 cells using [3H]-androstenedione as substrate at 10 uM after 30 mins by HPLC analysis; assay type: cell-based; how it was run: as §2
# [7] = biological target: T2, 3-oxo-5-alpha-steroid 4-dehydrogenase 1 (Homo sapiens) (UniProt P18405); test: Inhibition of human type-1 5-alpha reductase expressed in HEK293 cells using [3H]-androstenedione as substrate at 10 uM after 30 mins by HPLC analysis; assay type: cell-based; how it was run: as §2
# T2 sequence (whole entry): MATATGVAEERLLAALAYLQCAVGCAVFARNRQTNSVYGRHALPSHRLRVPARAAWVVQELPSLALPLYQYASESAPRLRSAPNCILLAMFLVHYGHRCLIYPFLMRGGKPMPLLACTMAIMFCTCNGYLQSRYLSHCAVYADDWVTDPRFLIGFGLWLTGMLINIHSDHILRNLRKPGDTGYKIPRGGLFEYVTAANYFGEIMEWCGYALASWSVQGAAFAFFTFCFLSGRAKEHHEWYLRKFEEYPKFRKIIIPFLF
# Rattus norvegicus [8] = test: Toxicity in Wistar rat assessed as mortality at 1 mg/kg, po qd for 14 days measured on day 15; assay type: organism-based; set-up: dose 1 mg/kg, route oral; conditions: in vivo, 336 h
# How it was run: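 Mature male Wistar rats, acclimatised one month, dosing begun after 9 weeks. Compound suspended in 0.50% carboxymethylcellulose sodium and given orally at 5 ml/kg once daily for 14 days. Vehicle-only control group, 5 animals per group. Mortality recorded over treatment. Rats weighed and killed under ether anaesthesia on day 15, 24 h after the last dose.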
# [9] = biological target: T3, 3-oxo-5-alpha-steroid 4-dehydrogenase 2 (Homo sapiens, UniProt P31213); test: Inhibition of human type-2 5-alpha reductase expressed in HEK293 cells using [3H]-androstenedione as substrate after 30 mins by HPLC analysis; assay type: cell-based; how it was run: as §2
# T3 sequence (P31213 whole entry): T1 sequence (whole entry)
# Rattus norvegicus [10] = test: Anti-benign prostatic hyperplasia activity in Wistar rat assessed as reduction of vas deferens weight gain at 1 mg/kg, po qd for 14 days measured on day 15; assay type: functional; set-up: scale not given: the % may be the effect or the level left; how it was run: as §1
# Rattus norvegicus [11] = test: Anti-benign prostatic hyperplasia activity in Wistar rat assessed as reduction of seminal vesicle weight gain per 100 gram of body weight at 1 mg/kg, po qd for 14 days measured on day 15; assay type: functional; how it was run: as §1
# Rattus norvegicus [12] = test: Anti-benign prostatic hyperplasia activity in Wistar rat assessed as reduction of epididymis weight gain at 1 mg/kg, po qd for 14 days measured on day 15; assay type: functional; set-up: scale not given: the % may be the effect or the level left; how it was run: as §1
# Rattus norvegicus [13] = test: Anti-benign prostatic hyperplasia activity in Wistar rat assessed as reduction of testis weight gain per 100 gram of body weight at 1 mg/kg, po qd for 14 days measured on day 15; assay type: functional; how it was run: as §1
# Rattus norvegicus [14] = test: Anti-benign prostatic hyperplasia activity in Wistar rat assessed as reduction of ventral prostate weight gain at 1 mg/kg, po qd for 14 days measured on day 15; assay type: functional, Prostate gland; set-up: scale not given: the % may be the effect or the level left; how it was run: as §1
inhibition [6],inhibition [7],SMILES,Activity (Rattus norvegicus [1]),inhibition [2],Activity (Rattus norvegicus [3]),Activity (Rattus norvegicus [4]),Activity (Rattus norvegicus [5]),Activity (Rattus norvegicus [8]),IC50 [9],Activity (Rattus norvegicus [10]),Activity (Rattus norvegicus [11]),Activity (Rattus norvegicus [12]),Activity (Rattus norvegicus [13]),Activity (Rattus norvegicus [14])
48.9%,56.1%,CCN1C(=O)CC[C@H]2[C@@H]3CC=C4C=C(C#N)CC[C@]4(C)[C@H]3CC[C@@]21C,–,–,–,–,–,–,–,–,–,–,–,–
34.7%,0%,C[C@]12CCC(C#N)=CC1=CC[C@@H]1[C@@H]2CC[C@@]2(C)[C@H]1CCC(=O)N2Cc1ccccc1,–,–,–,–,–,–,–,–,–,–,–,–
9.9%,27.6%,C[C@]12CCC(C#N)=CC1=CC[C@@H]1[C@@H]2CC[C@]2(C)NC(=O)CC[C@@H]12,–,–,–,–,–,–,–,–,–,–,–,–
45.6%,34.5%,C[C@]12CCC(Br)=CC1=CC[C@@H]1[C@@H]2CC[C@]2(C)NC(=O)CC[C@@H]12,–,–,–,–,–,–,–,–,–,–,–,–
11.4%,0%,C[C@]12CCC(C#N)=CC1=CC[C@@H]1[C@@H]2CC[C@@]2(C)[C@H]1CCC(=O)N2C(=O)c1ccccc1,–,–,–,–,–,–,–,–,–,–,–,–
3.3%,20.8%,C=CCN1C(=O)CC[C@H]2[C@@H]3CC=C4C=C(C#N)CC[C@]4(C)[C@H]3CC[C@@]21C,–,–,–,–,–,–,–,–,–,–,–,–
9.9%,0%,C[C@]12CCC(C#N)=CC1=CC[C@@H]1[C@@H]2CC[C@@]2(C)[C@H]1CCC(=O)N2CCC#N,–,–,–,–,–,–,–,–,–,–,–,–

# Continued, compound first:
SMILES,inhibition [6],inhibition [7],Activity (Rattus norvegicus [1]),inhibition [2],Activity (Rattus norvegicus [3]),Activity (Rattus norvegicus [4]),Activity (Rattus norvegicus [5]),Activity (Rattus norvegicus [8]),IC50 [9],Activity (Rattus norvegicus [10]),Activity (Rattus norvegicus [11]),Activity (Rattus norvegicus [12]),Activity (Rattus norvegicus [13]),Activity (Rattus norvegicus [14])
CCOC(=O)CCN1C(=O)CC[C@H]2[C@@H]3CC=C4C=C(C(=O)O)CC[C@]4(C)[C@H]3CC[C@@]21C,100%,8.5%,28.75%,100%,15.618%,17.522 mg,3.542 g,Non-toxic,26.5 nM,37.55%,136.605 mg,25.41%,1075.498 mg,33.86%
CC(=O)N1C(=O)CC[C@H]2[C@@H]3CC=C4C=C(C#N)CC[C@]4(C)[C@H]3CC[C@@]21C,23.2%,2.2%,–,–,–,–,–,–,–,–,–,–,–,–
CN1C(=O)CC[C@H]2[C@@H]3CC=C4C=C(C(=O)O)CC[C@]4(C)[C@H]3CC[C@@]21C,100%,18.9%,39.96%,99%,6.517%,12.464 mg,3.224 g,Non-toxic,54.1 nM,29.36%,126.262 mg,31.75%,956.392 mg,39.5%
C[C@]12CC[C@H]3[C@@H](CC=C4C=C(C#N)CC[C@@H]43)[C@@H]1CCC2=O,1.2%,0%,–,–,–,–,–,–,–,–,–,–,–,–
C=CCN1C(=O)CC[C@H]2[C@@H]3CC=C4C=C(C(=O)O)CC[C@]4(C)[C@H]3CC[C@@]21C,100%,0.4%,31.25%,99.7%,7.518%,17.967 mg,3.168 g,Non-toxic,72.8 nM,27.89%,149.399 mg,24.75%,1094.935 mg,35.34%
CC(C)(C)NC(=O)[C@H]1CC[C@H]2[C@@H]3CC[C@H]4NC(=O)C=C[C@]4(C)[C@H]3CC[C@]12C [FINASTERIDE],–,–,45.32%,–,8.032%,16.575 mg,3.5097 g,Non-toxic,30.3 nM,14.45%,105.51 mg,14.4%,1058.022 mg,44.76%
CCN1C(=O)CC[C@H]2[C@@H]3CC=C4C=C(C(=O)O)CC[C@]4(C)[C@H]3CC[C@@]21C,100%,32.3%,28.37%,100%,5.409%,15.574 mg,2.91 g,Non-toxic,22.1 nM,19.32%,151.015 mg,17.25%,1128.214 mg,39.35%
C[C@]12CCC(C(=O)O)=CC1=CC[C@@H]1[C@@H]2CC[C@]2(C)NC(=O)CC[C@@H]12,62.9%,0%,46.5%,–,8.323%,13.973 mg,2.713 g,Non-toxic,–,26.33%,186.102 mg,13.98%,993.729 mg,27.33%
C[C@]12CC[C@H]3[C@@H](CC=C4C=C(C(=O)O)CC[C@@H]43)[C@@H]1CCC2=O,100%,82.1%,15.62%,89.5%,22.992%,15.019 mg,3.078 g,Non-toxic,213 nM,34.8%,167.37 mg,29.88%,926.533 mg,22.56%

# Reference: ChEMBL document CHEMBL2169861, “Synthesis and biological evaluation of novel unsaturated carboxysteroids as human 5α-reductase inhibitors: a legitimate approach” (Eur J Med Chem, 2012)
